Data taken from ChEMBL document CHEMBL1147444, “Antagonists of human CCR5 receptor containing 4-(pyrazolyl)piperidine side chains. Part 1: Discovery and SAR study of 4-pyrazolylpiperidine side chains” (Bioorg Med Chem Lett, 2004).

What was measured:
Rattus norvegicus = assay: Area under curve in rat after p.o. administration; assay type: ADME, organism-based; conditions: in vivo, po
[1] = Oral bioavailability in rat; assay type: ADME, organism-based; conditions: in vivo
HeLa [2] = assay: (§1) In vitro antiviral activity against HIV-1 infected HeLa cells; assay type: functional, cell-based; conditions: Homo sapiens
Method in brief: (§2)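 Cell-culture HIV-1 infectivity assay in HeLa cells. Read-out is the IC90, with the IC50 given for some entries.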

[3] = biological target: T1, C-C chemokine receptor type 5 (Homo sapiens, UniProt P51681); assay: Inhibitory activity against human CC chemokine receptor 5
Method in brief: (§3)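 Displacement of [125I]-labeled MIP-1α from human CCR5 on CHO cell membranes, described as a GP120-membrane-based assay. IC50 values are averages of triplicate measurements, with a standard compound run to check variability between assays. Single-point lines are percent inhibition at 2 μM.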
Target sequence in this assay (P51681 whole entry): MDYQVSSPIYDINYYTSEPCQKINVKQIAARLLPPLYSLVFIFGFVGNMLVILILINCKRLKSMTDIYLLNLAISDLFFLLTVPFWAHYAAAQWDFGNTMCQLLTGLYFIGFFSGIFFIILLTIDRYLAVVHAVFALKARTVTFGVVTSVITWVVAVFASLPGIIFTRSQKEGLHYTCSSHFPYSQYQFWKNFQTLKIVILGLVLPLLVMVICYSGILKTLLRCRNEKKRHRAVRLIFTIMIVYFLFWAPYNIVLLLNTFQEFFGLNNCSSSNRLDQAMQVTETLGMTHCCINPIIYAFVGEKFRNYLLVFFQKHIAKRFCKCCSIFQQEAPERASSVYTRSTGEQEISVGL

[4] = test system: Human immunodeficiency virus 1; assay: as §1; assay type: functional; conditions: Human immunodeficiency virus 1, HeLa; method in brief: as §2
[5] = Plasma clearance in rat; assay type: ADME, organism-based; conditions: read-out: Clp
[6] = Hafl life rat; assay type: ADME, organism-based; conditions: in vivo
[7] = biological target: T1, C-C chemokine receptor type 5; assay: Inhibition of human C-C chemokine receptor 5 by displacement of [125I]-labeled MIP-1alpha from CHO cell membranes
Target sequence in this assay (P51681 whole entry): as above

[8] = biological target: T1, C-C chemokine receptor type 5; assay: Inhibitory concentration to displace [125I]-MIP-1 alpha from CX3C chemokine receptor 5; method in brief: as §3
Target sequence in this assay (P51681 whole entry): as above

[9] = biological target: T1, C-C chemokine receptor type 5; assay: Inhibitory concentration to displace [125I]-MIP-1 alpha from human […] chemokine receptor 5 expressed in CHO cell; assay type: cell-based; method in brief: as §3
Target sequence in this assay (P51681 whole entry): as above

[10] = Hafl life in rat; assay type: ADME, organism-based; conditions: in vivo
HeLa [11] = assay: In vitro antiviral activity against HIV-1 infected HeLa cells from GP120-membrane-based assay; assay type: functional; conditions: Homo sapiens; method in brief: as §2
[12] = biological target: T1, C-C chemokine receptor type 5; assay: Inhibitory activity against human Chemokine receptor 5 when co-administered with compound 8f; method in brief: as §3
Target sequence in this assay (P51681 whole entry): as above

HeLa [13] = assay: In vitro antiviral activity against HIV-1 infected HeLa cells when co-administered with compound 8f; assay type: functional; conditions: Homo sapiens; method in brief: as §2
[14] = biological target: T1, C-C chemokine receptor type 5; assay: Inhibitory activity against human Chemokine receptor 5 at 2 uM concentration; method in brief: as §3
Target sequence in this assay (P51681 whole entry, looked up): as the sequence (P51681 whole entry) above

HeLa [15] = assay: In vitro antiviral activity against HIV-1 infected HeLa cells when co-administered with compound 8g; assay type: functional; conditions: Homo sapiens; method in brief: as §2
[16] = biological target: T1, C-C chemokine receptor type 5; assay: Inhibitory activity against human […] chemokine receptor 5 when co-administered with compound 8g
Target sequence in this assay (P51681 whole entry): as above

[17] = test system: Human immunodeficiency virus 1; assay: Concentration required for anti viral activity against BAL-1 strain of HIV-1 was determined using peripheral blood mononuclear cells; assay type: functional
Method in brief: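 Seven-day in vitro infectivity assay in peripheral blood mononuclear cells infected with the HIV-1 BAL-1 strain. Read-out is the IC95.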

IC50 [3] [nM] | IC90 [4] [nM] | Compound | also measured
22 | > 300 | CCn1nc(-c2ccccc2)cc1C1CCN(C[C@H]2CN([C@@H](C(=O)O)C3CCCCC3)C[C@@H]2c2ccccc2)CC1 | AUC N (Rattus norvegicus): 1.7 uM hr dose-1; bioavailability [1]: 21%; IC50 (HeLa [2]): 100 nM; clearance [5]: 3.8 mL/min/kg; half-life [6]: 90 min
2.1 | 300 | O=C(O)[C@@H](C1CCCCC1)N1C[C@H](CN2CCC(c3n[nH]cc3C(F)(F)c3ccccc3)CC2)[C@@H](c2ccccc2)C1 | 
23 |  | CCn1ncc(C(=O)c2ccccc2)c1C1CCN(C[C@H]2CN([C@@H](C(=O)O)C3CCCCC3)C[C@@H]2c2ccccc2)CC1 | 
41 |  | O=C(c1ccccc1)c1c[nH]nc1C1CCN(C[C@H]2CN([C@@H](C(=O)O)C3CCCCC3)C[C@@H]2c2ccccc2)CC1 | 
 | 3.7 | Cn1ncc(CCc2ccccc2)c1C1CCN(C[C@H]2CN([C@@H](C(=O)O)C3CCCCC3)C[C@@H]2c2ccccc2)CC1 | IC50 [7]: 1 nM
16 | > 300 | CCn1nc(-c2ccc(C#N)cc2)cc1C1CCN(C[C@H]2CN([C@@H](C(=O)O)C3CCCCC3)C[C@@H]2c2ccccc2)CC1 | IC50 (HeLa [2]): 33 nM
 | > 300 | O=C(O)[C@@H](C1CCCCC1)N1C[C@H](CN2CCC(c3cc(-c4ccc(Cl)cc4Cl)[nH]n3)CC2)[C@@H](c2cccc(F)c2)C1 | IC50 [7]: 9 nM
4.2 | 3.7 | Cn1nc(Cc2ccccc2)cc1C1CCN(C[C@H]2CN([C@@H](C(=O)O)C3CCCCC3)C[C@@H]2c2ccccc2)CC1 | 
 | 11 | CCCn1ncc(CCc2ccccc2)c1C1CCN(C[C@H]2CN([C@@H](C(=O)O)C3CCCCC3)C[C@@H]2c2ccccc2)CC1 | IC50 [7]: 0.6 nM
1.2 | 3.7 | O=C(O)[C@@H](C1CCCCC1)N1C[C@H](CN2CCC(c3nocc3Cc3ccccc3)CC2)[C@@H](c2ccccc2)C1 | 
112 |  | CCn1nc(-c2ccc(CN)cc2)cc1C1CCN(C[C@H]2CN([C@@H](C(=O)O)C3CCCCC3)C[C@@H]2c2ccccc2)CC1 | 
20 | > 300 | CCn1cc(Cc2ccccc2)c(C2CCN(C[C@H]3CN([C@@H](C(=O)O)C4CCCCC4)C[C@@H]3c3ccccc3)CC2)n1 | 
4.4 | > 300 | O=C(O)[C@@H](C1CCCCC1)N1C[C@H](CN2CCC(c3n[nH]cc3C3(c4ccccc4)CC3)CC2)[C@@H](c2ccccc2)C1 | 
0.8 | 0.4 | O=C(O)[C@@H](C1CCCCC1)N1C[C@H](CN2CCC(c3oncc3Cc3ccccc3)CC2)[C@@H](c2ccccc2)C1 | AUC N (Rattus norvegicus): 0.03 uM hr dose-1; bioavailability [1]: 5.9%; clearance [5]: 67 mL/min/kg
 |  | CCCn1cc(CCc2ccccc2)c(C2CCN(C[C@H]3CN([C@@H](C(=O)O)C4CCCCC4)C[C@@H]3c3ccccc3)CC2)n1 | IC50 [7]: 9 nM
2.3 | 300 | CCn1cc(CCc2ccccc2)c(C2CCN(C[C@H]3CN([C@@H](C(=O)O)C4CCCCC4)C[C@@H]3c3ccccc3)CC2)n1 | 
4.8 | 100 | O=C(O)[C@@H](C1CCCCC1)N1C[C@H](CN2CCC(c3[nH]ncc3Cc3ccccc3)CC2)[C@@H](c2ccccc2)C1 | 
33 |  | O=C(O)Cn1nc(Cc2ccccc2)cc1C1CCN(C[C@H]2CN([C@@H](C(=O)O)C3CCCCC3)C[C@@H]2c2ccccc2)CC1 | 
4.6 | 1.2 | CCCn1nc(Cc2ccccc2)cc1C1CCN(C[C@H]2CN([C@@H](C(=O)O)C3CCCCC3)C[C@@H]2c2ccccc2)CC1 | 
3 | 11 | CCCCn1nc(Cc2ccccc2)cc1C1CCN(C[C@H]2CN([C@@H](C(=O)O)C3CCCCC3)C[C@@H]2c2ccccc2)CC1 | 
76 | > 300 | CCn1nc(C2CCN(C[C@H]3CN([C@@H](C(=O)O)C4CCCCC4)C[C@@H]3c3ccccc3)CC2)cc1Cc1ccccc1 | 
 | 0.4 | CCn1nc(Cc2ccccc2)cc1C1CCN(C[C@H]2CN([C@@H](C(=O)O)C3CCCCC3)C[C@@H]2c2ccccc2)CC1 | IC50 [8]: 2.1 nM; AUC N (Rattus norvegicus): 0.02 uM hr dose-1; IC50 [9]: 1.2 nM; bioavailability [1]: 4.1%; half-life [10]: 49.2 min; clearance [5]: 64 mL/min/kg
11.5 |  | CC(C)(c1ccccc1)c1cn[nH]c1C1CCN(C[C@H]2CN([C@@H](C(=O)O)C3CCCCC3)C[C@@H]2c2ccccc2)CC1 | 

IC50 [3] [nM] | IC90 [4] [nM] | Compound | also measured
3 | 3.7 | CCn1ncc(Cc2ccccc2)c1C1CCN(C[C@H]2CN([C@@H](C(=O)O)C3CCCCC3)C[C@@H]2c2ccccc2)CC1 | IC90 (HeLa [11]): 10 nM
0.6 | 0.4 | CCn1ncc(CCc2ccccc2)c1C1CCN(C[C@H]2CN([C@@H](C(=O)O)C3CCCCC3)C[C@@H]2c2ccccc2)CC1 | AUC N (Rattus norvegicus): 0.01 uM hr dose-1; bioavailability [1]: 2.6%; clearance [5]: 79 mL/min/kg
9 | 11 | CCOC(=O)Cn1nc(Cc2ccccc2)cc1C1CCN(C[C@H]2CN([C@@H](C(=O)O)C3CCCCC3)C[C@@H]2c2ccccc2)CC1 | 
 |  | CCc1cc(Cc2ccccc2)n(C2CCN(C[C@H]3CN([C@@H](C(=O)O)C4CCCCC4)C[C@@H]3c3ccccc3)CC2)n1 | IC50 [12]: 78 nM; IC90 (HeLa [13]): > 300 nM
 |  | Cc1cc(-c2ccccc2)n(C2CCN(C[C@H]3CN([C@@H](C(=O)O)C4CCCCC4)C[C@@H]3c3ccccc3)CC2)n1 | inhibition [14]: 65%
 |  | Cn1cc(CCc2ccccc2)c(C2CCN(C[C@H]3CN([C@@H](C(=O)O)C4CCCCC4)C[C@@H]3c3ccccc3)CC2)n1 | IC50 [7]: 23 nM
 | > 300 | O=C(O)[C@@H](C1CCCCC1)N1C[C@H](CN2CCC(c3cc(-c4cccc5ccccc45)[nH]n3)CC2)[C@@H](c2ccccc2)C1 | IC50 [7]: 7.5 nM
 |  | CCn1nc(-c2cccc3ccccc23)cc1C1CCN(C[C@H]2CN([C@@H](C(=O)O)C3CCCCC3)C[C@@H]2c2cccc(F)c2)CC1 | IC50 [7]: 16 nM
6.9 | 300 | CCn1ncc(C(C)(C)c2ccccc2)c1C1CCN(C[C@H]2CN([C@@H](C(=O)O)C3CCCCC3)C[C@@H]2c2ccccc2)CC1 | 
 |  | CCc1cc(CCc2ccccc2)nn1C1CCN(C[C@H]2CN([C@@H](C(=O)O)C3CCCCC3)C[C@@H]2c2ccccc2)CC1 | IC90 (HeLa [15]): > 300 nM; IC50 [16]: 105 nM
1.2 | 33 | O=C(O)[C@@H](C1CCCCC1)N1C[C@H](CN2CCC(c3n[nH]cc3CCc3ccccc3)CC2)[C@@H](c2ccccc2)C1 | 
 | > 300 | COc1ccc(-c2cc(C3CCN(C[C@H]4CN([C@@H](C(=O)O)C5CCCCC5)C[C@@H]4c4cccc(F)c4)CC3)[nH]n2)cc1 | IC50 [7]: 12 nM
 | 11 | CCn1nc(CCc2ccccc2)cc1C1CCN(C[C@H]2CN([C@@H](C(=O)O)C3CCCCC3)C[C@@H]2c2cccc(F)c2)CC1 | AUC N (Rattus norvegicus): 0.01 uM hr dose-1; bioavailability [1]: 3.2%; IC50 [7]: 2.2 nM; clearance [5]: 72 mL/min/kg; half-life [6]: 27 min
 |  | Cc1cc(-c2ccccc2)nn1C1CCN(C[C@H]2CN([C@@H](C(=O)O)C3CCCCC3)C[C@@H]2c2ccccc2)CC1 | inhibition [14]: 79%
 | > 300 | N#Cc1ccc(-c2cc(C3CCN(C[C@H]4CN([C@@H](C(=O)O)C5CCCCC5)C[C@@H]4c4ccccc4)CC3)n[nH]2)cc1 | IC50 (HeLa [2]): 100 nM; IC50 [7]: 7.5 nM
 | > 300 | O=C(O)[C@@H](C1CCCCC1)N1C[C@H](CN2CCC(c3cc(-c4ccc(Cl)cc4)n[nH]3)CC2)[C@@H](c2cccc(F)c2)C1 | IC50 [7]: 4 nM
 |  | O=C(O)[C@@H](C1CCCCC1)N1C[C@H](CN2CCC(CCCc3ccccc3)CC2)[C@@H](c2ccccc2)C1 | IC50 [7]: 0.2 nM; IC95 [17]: 93 nM
 |  | CCN(C(=O)OCc1ccccc1)C1CCN(CC[C@H](CN(C)S(=O)(=O)c2ccccc2)c2cccc(Cl)c2)CC1 | IC50 [7]: 2.4 nM; IC95 [17]: 13 nM
 |  | CCc1cc(CCc2ccccc2)n(C2CCN(C[C@H]3CN([C@@H](C(=O)O)C4CCCCC4)C[C@@H]3c3ccccc3)CC2)n1 | inhibition [14]: 82%
11 |  | CCn1ncc(C2(c3ccccc3)CC2)c1C1CCN(C[C@H]2CN([C@@H](C(=O)O)C3CCCCC3)C[C@@H]2c2ccccc2)CC1 | 
2.2 | 0.4 | O=C(O)[C@@H](C1CCCCC1)N1C[C@H](CN2CCC(c3cc(Cc4ccccc4)n[nH]3)CC2)[C@@H](c2ccccc2)C1 | 
4.8 | 33 | O=C(O)[C@@H](C1CCCCC1)N1C[C@H](CN2CCC(c3cc(Cc4ccccc4)nn3CC(F)(F)F)CC2)[C@@H](c2ccccc2)C1 | 
